Test results as given in publication PMC6743453 (Molecular Biology of the Cell, 2019).
“Also recorded” adds a separate entry of the source.

B1: DDB_G0280015: PH domain Interacting with OCRL, 741 amino acid protein of D. discoideum (protein)
chain: MESSSMTTNNNNNNSTISPSSSTTSISTSKNNDFLTLHKAYIDEWLMVSFLPILKTTYDGENNFYDISNLNIKNVNQRNIPFSEQLFALDRQFQNLINQWEKLSRSDQQRAAKIESYQQSFYTFIDRIKSTLEKTMVELGGSLEDSNFLAAAISLKEKQSKNKRLTIMARSRISPGGTSSTQYQHQMHLTGPISIVWNEILIIITRKVNEEVVRLQTENINNNIKNINNSEFNITNDIYQFNNNNLTQANKLEINNQRQKLYQQALSNIVPMLFEWRIMMANAQKVISEEKRFKVNPFIPTTVYDHNSSSFISAPILISTTNKTATTLLNNLNNNNIINNNNNNNNNNNNNNNNNNNNNNNNNSSSNSNNNNNSPISNSPSSSSPSPSSPTLTNRPSFINYDNQNNENNINNNNNNENNIGNNNINNNNSNENSDNKFSEEINISSSPPGTSGMTNSTSNLPTIASPTSWTKAVKRPAMSSSGGNIPILNNLGTSLNNNNNNKQIQDNNNNNLNTINANSNGNNNNSSNNVNSENNNIPTGGIIKQGWMKKRGTKNKSWKKRYFILDMKKTLRYYKDNSKIPHGNNSNNSGGGSSSNNNNCNSGNNNNGLNGGSGKGDQVNGNNISLPIGNNPHFHSSSGSGIPTTSPSMSSSSTSLENNDILSSFDHLKYKGSIDLYTSLVVAIKPSTFNVNINNSGSFKEDNNSYFGMDIITPSRTWNFCCESSKSMEDWLIVLKSANK
B2: GxcU: putative Rho-GEF of D. discoideum (protein)
chain: MDTKNKEILGSTIKAWIGRKRYKTMMVNKTNRDKVAKEILDTEQIYVRNLETIVQFYLKPLRNINPPLLSPKSIQIIFGHIEDLLSLNTELLTSIQDRMTTWYQDKRLGDIFTKMAPYLKVYTEYCGNYDKAVARLKQKSDESRDLQMFLKRVTSENSFGLDLNSLLVTPIQRIPRYKLLLQSLIQLTPVEFSDYPTLAKALENVALVADHINESIREKQNSEKILTIQKRFTGQCPPLLAPLRTFIREGSLTKVCRKDHKKRWFILFSDALVYGNRIDTAVGNPIYKFHRLLPLSNTKIANLDDTKHKNSFQLIHPIKSFTLIADTEQEKSSWMNSFSDAQNFLLRNEGSVARMNKQYRSINILKPKEEETVSTAPVWIPDSEAIQCMECTIKFTTIRRRHHCRRCGNVVCGKCSEQKWTLDQYKKDARVCKTCYNYLSISSSRSNENNVSSSNNLSTPTSTFTATTATATAPFGTLTDGASLADVSSDSEGEDNSSSINDSNPDMPIINGLSSIQIDNTPVILNTVNPSPPLLSQPQPQQPQQPQLQPLQQPLQQPPQPPQPPQTNHKSFIATHTAYNKENSLKSTSPSSSFIETSTSTSASTSTSTSTSTSTSTSTSTSTSTSTSNSTSNSTLTPGPPMLSKSNAGNSSLLDFCKSYIQNSPNVSPAKVEKHKHSSSSSSASNSPMQSRTNLDIPSTTTTSTSKGSISPTQSSESIVLPELKPITHDPLVTSNNSSSTLKVNQPIQHTNSSSKLNVIVSTPQTTQTTENNVNNTNTNTTTTNNNNNNNNNNNNNNNNNNNNNNNNNNNNSDVSSPKPTTKSLPPTPPTKKLPPTPPPKPLPPQPTLPQQPTLPPQPNLPPQPNLPPQPNLPPQPNLPPQPNLPQQPDLSQPPPQQQQQPTLDQAPPRPPKPNQDSRSQSFLCISSTVNSTPPTPPPKRIISTHPANTSFIYQPQQYVSSPNINNVPPPLPPPRIKSQAPIQRD
B3: Frabin-GFP: full length Frabin-GFP expressed in Cos7 cells (protein)
chain: MEEIKPASASCVSKEKPSKVSDLISRFEGGSSLSNYSDLKKESAVNLNAPRTPGRHGLTTTPQQKLLSQHLPQRQGNDTDKTQGAQTCVANGVMAAQNQMECEEEKAATLSSDTSIQASEPLLDTHIVNGERDETATAPASPTTDSCDGNASDSSYRTPGIGPVLPLEERGAETETKVQERENGESPLELEQLDQHHEMKETNEQKLHKIANELLLTERAYVNRLDLLDQVFYCKLLEEANRGSFPAEMVNKIFSNISSINAFHSKFLLPELEKRMQEWETTPRIGDILQKLAPFLKMYGEYVKGFDNAMELVKNMTERIPQFKSVVEEIQKQKICGSLTLQHHMLEPVQRIPRYEMLLKDYLRKLPPDSLDWNDAKKSLEIISTAASHSNSAIRKMENLKKLLEIYEMLGEEEDIVNPSNELIKEGQILKLAARNTSAQERYLFLFNNMLLYCVPKFSLVGSKFTVRTRVGIDGMKIVETQNEEYPHTFQVSGKERTLELQASSAQDKEEWIKALQETIDAFHQRHETFRNAIAKDNDIHSEVSTAELGKRAPRWIRDNEVTMCMKCKEPFNALTRRRHHCRACGYVVCWKCSDYKAQLEYDGGKLSKVCKDCYQIISGFTDSEEKKRKGILEIESAEVSGNSVVCSFLQYMEKSKPWQKAWCVIPKQDPLVLYMYGAPQDVRAQATIPLLGYVVDEMPRSADLPHSFKLTQSKSVHSFAADSEELKQKWLKVILLAVTGETPGGPNEHPATLDDHPEPKKKSEC
modifications: left off: GFP, end not stated, kept
B4: DDB_G0275301: OCRL-Interacting Bar domain Protein of D. discoideum (protein)
chain: MFKKGLDVLSKTKNAAVSSMTELETESDEVQNAKVALKNMKWSIKLLIQLAKNYFATSDKQVQQGTAFSVILQRFSEKISHTNYIINQTLPLSDSLREVGEGIKNSSTYFQQYTQIFCDKFATNIEALYVGHVKKVATLEKQQEESRIKYNNALNYLKSTQKSGHTGTKLAEKTTEYENAKAYYEQISLNLISATNDMVNYVQREVAVQMKQFVAEQQLMVQECIKMWVIAENKLFNSQSPVNTTSTTSPNTYGDYNNNANTVNLSKLSLDKEEQPPQPYQPPQQHSPPQQTFHQSPPTDFSSQHQQYSFDQSSPQETYQPPQQQQPEGQKSPNPFDDKNPFDN

How the values were obtained:
[1] = tested on: F&H surface of Dd5P4 (GFP-Dd5P4 WT vs W620A); assay: GFP immunoprecipitation and mass spectrometry of GFP-Dd5P4 interactors; type: binding, Dictyostelium discoideum; settings: triplicate GFP immunoprecipitates; Dd5P4- cells expressing GFP-Dd5P4 WT vs W620A; label-free quantitation
Method in brief: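 Cells were grown to 80% confluency in HL5 (glucose, vitamins, trace elements), with fusion strains under 5 µg/ml G418. Lysis buffer: 20 mM Tris pH 8, 10% glycerol, 100 mM NaCl, 1 mM EDTA, 1 mM DTT. Untransfected WT cells served as negative control. Beads were digested overnight with trypsin at 37°C, then StageTip-desalted. C18 nanoLC used a 95-min 5–30% acetonitrile gradient into a Q Exactive, with data-dependent top-10 MS/MS.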

[2] = tested on: endogenous OCRL (mouse brain extracts); assay: GST-F&H peptide pull down of endogenous OCRL from mouse brain extracts; type: binding; settings: GST fusions of 13 amino acid F&H motif peptides, Ses2 and APPL1 as positive controls
[3] = tested on: human OCRL ASHRhoGAP domain; assay: Peptide array overlay with GST-hOCRL-ASHRhoGAP; type: binding; settings: summary statement, test not specified at the place
[4] = tested on: endogenous OCRL (Cos7 cells); assay: Frabin-GFP anti-GFP co-immunoprecipitation with endogenous OCRL in Cos7 cells; type: binding; settings: full length Frabin-GFP, GFP-trap beads, Western blot
Method in brief: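 Frabin-GFP expressed in Cos7 cells by nucleofection, then pulled down on GFP-trap beads and washed extensively. Western blot detected Frabin-GFP with anti-GFP antibody and endogenous OCRL with mouse anti-human OCRL antibody.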

Row | Molecule | enrichment in GFP-Dd5P4 immunoprecipitates [1] | further results
1 | DDB_G0284853: mycBP2/Highwire-like protein of D. discoideum | specifically enriched in precipitates from GFP-Dd5P4-expressing cells versus negative control precipitates, but not in precipitates from GFP-Dd5P4^W620A-expressing cells | 
2 | AFHQRHETFRNAI* [Frabin] |  | enrichment of endogenous OCRL by GST-F&H peptide [2]: specifically enriched endogenous OCRL; strength of Frabin F&H peptide interaction with OCRL [3]: strong
3 | B1 | specifically enriched in precipitates from GFP-Dd5P4-expressing cells versus negative control precipitates, but not in precipitates from GFP-Dd5P4^W620A-expressing cells | 
4 | B2 | specifically enriched in precipitates from GFP-Dd5P4-expressing cells versus negative control precipitates, but not in precipitates from GFP-Dd5P4^W620A-expressing cells | 
5 | B3 |  | coprecipitation of endogenous OCRL with Frabin-GFP [4]: weak but specific interaction with endogenous OCRL; also recorded: weak, albeit specific, coprecipitation with OCRL
6 | B4 | specifically enriched in precipitates from GFP-Dd5P4-expressing cells versus negative control precipitates, but not in precipitates from GFP-Dd5P4^W620A-expressing cells | 
